{"source": "ChEMBL document CHEMBL1121813", "about": "“Dihydrochalcone sweeteners. A study of the atypical temporal phenomena” (1981)", "type_in_all_cases": "functional", "key": {"Homo sapiens [1]": {"organism": "Homo sapiens", "test": "Intensity calculated on a molar basis relative to a 0.25 M sucrose solution at a concentration of 210 ppm (mean value)", "summary_of_the_method": "(§1)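 Trained human judges tasted aqueous solutions of the test compound; compounds were first required to be ≥95 weight percent pure and free of mutagenicity (five Salmonella typhimurium strains, ± microsomal activation) and of single oral dose mouse toxicity. Molar intensity I_m = perceived intensity × (0.25 M sucrose / compound molar concentration). The mean is reported with 2S_m limits; outliers were rejected at 95% confidence by t-value.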"}, "Homo sapiens [2]": {"organism": "Homo sapiens", "test": "Sweet / Bitter character at a concentration of 210 ppm (mean value); 0/100"}, "Homo sapiens [3]": {"organism": "Homo sapiens", "test": "Sweet character at a concentration of 210 ppm (mean value)"}, "Homo sapiens [4]": {"organism": "Homo sapiens", "test": "Percentage of judgments reporting an aftertaste at a concentration of 210 ppm and character thereof", "summary_of_the_method": "(§2)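 Trained judges tasted aqueous solutions of the compounds, which had to be ≥95 weight percent pure and to have passed mutagenicity and single oral dose toxicity screening. The value is the percentage of panel judgments reporting an aftertaste. Where given, its character is recorded as sweet, bitter or bitter-sweet.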"}, "Homo sapiens [5]": {"organism": "Homo sapiens", "test": "Number of taste judgments per compound"}, "Homo sapiens [6]": {"organism": "Homo sapiens", "test": "Intensity calculated on a weight basis relative to an 85500 ppm sucrose solution at a concentration of 210 ppm (mean value)", "summary_of_the_method": "(§3)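 Trained human panel tasted aqueous solutions of purity-checked (≥95 weight percent) compounds cleared for mutagenicity and mouse oral toxicity. Weight-basis intensity I_w = perceived intensity × (85500 ppm sucrose / compound concentration in ppm). The mean is reported with 2S_m limits; data deviating excessively at 95% confidence were rejected by the t-value method.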"}, "Homo sapiens [7]": {"organism": "Homo sapiens", "test": "Salty character at a concentration of 210 ppm (mean value)"}, "Homo sapiens [8]": {"organism": "Homo sapiens", "test": "Sour character at a concentration of 210 ppm (mean value)"}, "Homo sapiens [9]": {"organism": "Homo sapiens", "test": "Other taste character at a concentration of 210 ppm (mean value)", "summary_of_the_method": "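Trained human panel tasted aqueous solutions of each compound. Aftertaste is scored as the percentage of judgments reporting one, with its character coded sweet (s), bitter (b) or bitter-sweet (bs).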"}, "Homo sapiens [10]": {"organism": "Homo sapiens", "test": "Bitter character at a concentration of 210 ppm (mean value)", "summary_of_the_method": "(§4)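 Trained human panel tasted aqueous solutions. Each judge reported whether there was an aftertaste and its character (sweet, bitter or bitter-sweet). The value is the percentage of judgments reporting a bitter aftertaste.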"}, "Homo sapiens [11]": {"organism": "Homo sapiens", "test": "Experimentally determined perceived intensity of compound at a concentration of 210 ppm (mean value)", "summary_of_the_method": "(§5)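 Trained human sensory panel of judges tasted aqueous solutions of the compound. Samples had to be ≥95 weight % pure (HPLC, proton titration, Karl Fischer), non-mutagenic in five Salmonella typhimurium strains with and without microsomal activation, and non-toxic in a single-oral-dose mouse test. Perceived intensity (Ip) was read from time–intensity curves at 4- or 6-s intervals and averaged. Outliers at the 95% level were rejected by t-value. Values reported as mean (2Sm).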"}, "Homo sapiens [12]": {"organism": "Homo sapiens", "test": "Experimentally determined perceived intensity of compound at a concentration of 1000 ppm (mean value)", "summary_of_the_method": "as §5"}, "Homo sapiens [13]": {"organism": "Homo sapiens", "test": "Percentage of judgments reporting an aftertaste at a concentration of 1000 ppm", "summary_of_the_method": "as §2"}, "Homo sapiens [14]": {"organism": "Homo sapiens", "test": "Intensity calculated on a molar basis relative to a 0.25 M sucrose solution at a concentration of 260 ppm (mean value)", "summary_of_the_method": "as §1"}, "Homo sapiens [15]": {"organism": "Homo sapiens", "test": "Percentage of judgments reporting an aftertaste at a concentration of 260 ppm and character thereof", "summary_of_the_method": "as §2"}, "Homo sapiens [16]": {"organism": "Homo sapiens", "test": "Sweet character at a concentration of 260 ppm (mean value)"}, "Homo sapiens [17]": {"organism": "Homo sapiens", "test": "Bitter character at a concentration of 260 ppm (mean value)", "summary_of_the_method": "as §4"}, "Homo sapiens [18]": {"organism": "Homo sapiens", "test": "Other taste character at a concentration of 260 ppm (mean value)", "summary_of_the_method": "(§6)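 Trained human sensory panel (Swartz method) tasted dilute aqueous solutions of the compounds, which had to be ≥95 weight percent pure and free of mutagenicity and toxicity. Taste character is reported as the mean value with 2S_m limits. Data deviating excessively at the 95% confidence level were rejected by the t-value method.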"}, "Homo sapiens [19]": {"organism": "Homo sapiens", "test": "Sour character at a concentration of 260 ppm (mean value)"}, "Homo sapiens [20]": {"organism": "Homo sapiens", "test": "Sweet / Bitter character at a concentration of 260 ppm (mean value); 94/6"}, "Homo sapiens [21]": {"organism": "Homo sapiens", "test": "Intensity calculated on a weight basis relative to an 85500 ppm sucrose solution at a concentration of 260 ppm (mean value)", "summary_of_the_method": "as §3"}, "Homo sapiens [22]": {"organism": "Homo sapiens", "test": "Salty character at a concentration of 260 ppm (mean value)"}, "Homo sapiens [23]": {"organism": "Homo sapiens", "test": "Experimentally determined perceived intensity of compound at a concentration of 260 ppm (mean value)", "summary_of_the_method": "as §5"}, "Homo sapiens [24]": {"organism": "Homo sapiens", "test": "Intensity calculated on a molar basis relative to a 0.25 M sucrose solution at a concentration of 244 ppm (mean value)", "summary_of_the_method": "as §1"}, "Homo sapiens [25]": {"organism": "Homo sapiens", "test": "Salty character at a concentration of 244 ppm (mean value)"}, "Homo sapiens [26]": {"organism": "Homo sapiens", "test": "Intensity calculated on a weight basis relative to an 85500 ppm sucrose solution at a concentration of 244 ppm (mean value)", "summary_of_the_method": "as §3"}, "Homo sapiens [27]": {"organism": "Homo sapiens", "test": "Other taste character at a concentration of 244 ppm (mean value)", "summary_of_the_method": "as §6"}, "Homo sapiens [28]": {"organism": "Homo sapiens", "test": "Experimentally determined perceived intensity of compound at a concentration of 244 ppm (mean value)", "summary_of_the_method": "as §5"}, "Homo sapiens [29]": {"organism": "Homo sapiens", "test": "Sweet / Bitter character at a concentration of 244 ppm (mean value)"}, "Homo sapiens [30]": {"organism": "Homo sapiens", "test": "Sweet character at a concentration of 244 ppm (mean value)"}, "Homo sapiens [31]": {"organism": "Homo sapiens", "test": "Bitter character at a concentration of 244 ppm (mean value)", "summary_of_the_method": "as §4"}, "Homo sapiens [32]": {"organism": "Homo sapiens", "test": "Percentage of judgments reporting an aftertaste at a concentration of 244 ppm and character thereof; Bitter", "summary_of_the_method": "as §2"}, "Homo sapiens [33]": {"organism": "Homo sapiens", "test": "Sour character at a concentration of 244 ppm (mean value)"}, "Homo sapiens [34]": {"organism": "Homo sapiens", "test": "Other taste character at a concentration of 251 ppm (mean value)", "summary_of_the_method": "as §6"}, "Homo sapiens [35]": {"organism": "Homo sapiens", "test": "Bitter character at a concentration of 251 ppm (mean value)", "summary_of_the_method": "as §4"}, "Homo sapiens [36]": {"organism": "Homo sapiens", "test": "Salty character at a concentration of 251 ppm (mean value)", "summary_of_the_method": "as §6"}, "Homo sapiens [37]": {"organism": "Homo sapiens", "test": "Experimentally determined perceived intensity of compound at a concentration of 251 ppm (mean value)", "summary_of_the_method": "as §5"}, "Homo sapiens [38]": {"organism": "Homo sapiens", "test": "Sweet / Bitter character at a concentration of 251 ppm (mean value); 51/49"}, "Homo sapiens [39]": {"organism": "Homo sapiens", "test": "Sweet character at a concentration of 251 ppm (mean value)", "summary_of_the_method": "as §6"}, "Homo sapiens [40]": {"organism": "Homo sapiens", "test": "Intensity calculated on a molar basis relative to a 0.25 M sucrose solution at a concentration of 251 ppm (mean value)", "summary_of_the_method": "as §1"}, "Homo sapiens [41]": {"organism": "Homo sapiens", "test": "Intensity calculated on a weight basis relative to an 85500 ppm sucrose solution at a concentration of 251 ppm (mean value)", "summary_of_the_method": "as §3"}, "Homo sapiens [42]": {"organism": "Homo sapiens", "test": "Sour character at a concentration of 251 ppm (mean value)", "summary_of_the_method": "as §6"}, "Homo sapiens [43]": {"organism": "Homo sapiens", "test": "Percentage of judgments reporting an aftertaste at a concentration of 251 ppm and character thereof", "summary_of_the_method": "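Trained human sensory panel; compounds tasted in aqueous solution. Before panel work, compounds had to be ≥95 weight percent pure (HPLC, proton titration, Karl Fischer) and free of mutagenicity (five Salmonella typhimurium strains, ± microsomal activation) and single oral dose mouse toxicity. Value is the percentage of judgments reporting an aftertaste, with its character recorded as sweet, bitter or bitter-sweet.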"}}, "data": [{"smiles": "COc1ccc(CC/C(=N\\O)c2c(O)cc(OCC(=O)[O-])cc2O)cc1O.[Na+]", "values": [{"measurement": "IM", "setting": "Homo sapiens [1]", "result": 130}, {"measurement": "Taste character", "setting": "Homo sapiens [2]", "result": 0}, {"measurement": "Taste character", "setting": "Homo sapiens [3]", "result": 0}, {"measurement": "Judgments", "setting": "Homo sapiens [4]", "result": 0}, {"measurement": "Judgments", "setting": "Homo sapiens [5]", "result": 12}, {"measurement": "IW", "setting": "Homo sapiens [6]", "result": 110}, {"measurement": "Taste character", "setting": "Homo sapiens [7]", "result": 0}, {"measurement": "Taste character", "setting": "Homo sapiens [8]", "result": 26}, {"measurement": "Taste character", "setting": "Homo sapiens [9]", "result": 0}, {"measurement": "Taste character", "setting": "Homo sapiens [10]", "result": 74}, {"measurement": "IP", "setting": "Homo sapiens [11]", "result": 0.2}]}, {"smiles": "COc1ccc(CCC(=O)OC2C[C@](O)(C(=O)O)C[C@@H](O)[C@H]2O)cc1O", "note": "(some centres not stated)", "values": [{"measurement": "IP", "setting": "Homo sapiens [12]", "result": 0}, {"measurement": "Judgments", "setting": "Homo sapiens [5]", "result": 1}, {"measurement": "Judgments", "setting": "Homo sapiens [13]", "result": 0}]}, {"smiles": "COc1ccc(CCC(=O)c2c(O)cc(OCC(=O)[O-])cc2O)cc1O.[Na+]", "values": [{"measurement": "IM", "setting": "Homo sapiens [14]", "result": 330}, {"measurement": "Judgments", "setting": "Homo sapiens [15]", "result": 100}, {"measurement": "Taste character", "setting": "Homo sapiens [16]", "result": 76}, {"measurement": "Taste character", "setting": "Homo sapiens [17]", "result": 5}, {"measurement": "Taste character", "setting": "Homo sapiens [18]", "result": 19}, {"measurement": "Taste character", "setting": "Homo sapiens [19]", "result": 0}, {"measurement": "Judgments", "setting": "Homo sapiens [5]", "result": 12}, {"measurement": "Taste character", "setting": "Homo sapiens [20]", "result": 94}, {"measurement": "IW", "setting": "Homo sapiens [21]", "result": 300}, {"measurement": "Taste character", "setting": "Homo sapiens [22]", "result": 0}, {"measurement": "IP", "setting": "Homo sapiens [23]", "result": 0.9}]}, {"smiles": "COc1ccc(CCC(=O)O)cc1O", "values": [{"measurement": "IM", "setting": "Homo sapiens [24]", "result": 120}, {"measurement": "Taste character", "setting": "Homo sapiens [25]", "result": 0}, {"measurement": "IW", "setting": "Homo sapiens [26]", "result": 210}, {"measurement": "Judgments", "setting": "Homo sapiens [5]", "result": 8}, {"measurement": "Taste character", "setting": "Homo sapiens [27]", "result": 3}, {"measurement": "IP", "setting": "Homo sapiens [28]", "result": 0.6}, {"measurement": "Taste character", "setting": "Homo sapiens [29]", "result": 0}, {"measurement": "Taste character", "setting": "Homo sapiens [30]", "result": 0}, {"measurement": "Taste character", "setting": "Homo sapiens [31]", "result": 28}, {"measurement": "Judgments", "setting": "Homo sapiens [32]", "result": 50}, {"measurement": "Taste character", "setting": "Homo sapiens [33]", "result": 69}]}, {"smiles": "CCCOc1ccc(CCC(=O)c2c(O)cc(OCC(=O)[O-])cc2O)cc1O.[Na+]", "values": [{"measurement": "Taste character", "setting": "Homo sapiens [34]", "result": 23}, {"measurement": "Judgments", "setting": "Homo sapiens [5]", "result": 12}, {"measurement": "Taste character", "setting": "Homo sapiens [35]", "result": 38}, {"measurement": "Taste character", "setting": "Homo sapiens [36]", "result": 0}, {"measurement": "IP", "setting": "Homo sapiens [37]", "result": 0.72}, {"measurement": "Taste character", "setting": "Homo sapiens [38]", "result": 51}, {"measurement": "Taste character", "setting": "Homo sapiens [39]", "result": 39}, {"measurement": "IM", "setting": "Homo sapiens [40]", "result": 300}, {"measurement": "IW", "setting": "Homo sapiens [41]", "result": 240}, {"measurement": "Taste character", "setting": "Homo sapiens [42]", "result": 0}, {"measurement": "Judgments", "setting": "Homo sapiens [43]", "result": 100}]}]}
